Results on 48 variants are retold here after the RNAGym collection of RNA variant scans (doi:10.1002/anie.201605470).

B1: Osa-1-4 twister ribozyme (parent)
chain: CCGCCUAACACUGCCAAUGCCGGUCCCAAGCCCGGAUAAAAGUGGAGGGGGCGG

In the data set the parent is B1. In words: self-cleavage, relative activity (ratio to wild type); higher = more cleavage; co-transcriptional. Summed up:
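Relative activity is the fraction cleaved divided by that of the wild-type ribozyme. The library came from a DNA template for a 54-nucleotide Oryza sativa twister ribozyme, doped at the 48 positions downstream of the cleavage site with 97 % wild-type base and 1 % of each other base. After 2 h of in vitro transcription at 37 °C with co-transcriptional self-cleavage, the RNA was reverse-transcribed with a template-switching oligonucleotide, amplified by PCR and deep-sequenced, and reads with or without upstream sequence gave the cleavage status.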
On to CCGCCUAACACUGCCAAUGCCGGUCCCAAGCCCGGAUGAUAGUGGAGGGGGCGG [A38G A40U], for which the self-cleavage was 0.32.

As for CCGCCUAACACUGCCAAUGCCGGUCCCAAGCCCGGAUGAGAGUGGAGGGGGCGG [A38G A40G], the self-cleavage came out at 0.6.

Take CCGCCUAACACUGCCAAUGCCGGUCCCAAGCCCGGAUGACAGUGGAGGGGGCGG [A38G A40C]: the self-cleavage is 0.07.

For CCGCCUAACACUGCCAAUGCCGGUUCCAAGCCCGGAUGAAAGUGGAGGGGGCGG [A38G C25U], the self-cleavage amounted to 0.78.

Consider CCGCCUAACACUGCCAAUGCCGGUACCAAGCCCGGAUGAAAGUGGAGGGGGCGG [A38G C25A], for which the self-cleavage was 0.09.

Regarding CCGCCUAACACUGCCAAUGCCGGUGCCAAGCCCGGAUGAAAGUGGAGGGGGCGG [A38G C25G], the self-cleavage was found to be 0.11.

For CCGCCUAACACUGCCAAUGCCGGUCCGAAGCCCGGAUGAAAGUGGAGGGGGCGG [A38G C27G], the self-cleavage stood at 0.09.

For CCGCCUAACACUGCCAAUGCCGGUCCAAAGCCCGGAUGAAAGUGGAGGGGGCGG [A38G C27A], the self-cleavage stood at 0.16.

Consider CCGCCUAACACUGCCAAUGCCGGUCCUAAGCCCGGAUGAAAGUGGAGGGGGCGG [A38G C27U], for which the self-cleavage was 0.18.

Turning to CCGCCUAACACUGCCAAUGUCGGUCCCAAGCCCGGAUGAAAGUGGAGGGGGCGG [A38G C20U], the self-cleavage stood at 0.98.

For the variant CCGCCUAACACUGCCAAUGACGGUCCCAAGCCCGGAUGAAAGUGGAGGGGGCGG [A38G C20A], the self-cleavage is 0.9.

With CCGCCUAACACUGCCAAUGGCGGUCCCAAGCCCGGAUGAAAGUGGAGGGGGCGG [A38G C20G], the self-cleavage was found to be 0.19.

CCGCCUAACACUGCCAAUGCCGGUCCCAAGCCCGGAUGAACGUGGAGGGGGCGG [A38G A41C]: the self-cleavage came to 0.98.

With CCGCCUAACACUGCCAAUGCCGGUCCCAAGCCCGGAUGAAGGUGGAGGGGGCGG [A38G A41G], the self-cleavage was found to be 0.75.

In the case of CCGCCUAACACUGCCAAUGCCGGUCCCAAGCCCGGAUGAAUGUGGAGGGGGCGG [A38G A41U], the self-cleavage was determined as 1.01.

As to CCGCCUAACACUGCCAAUGCUGGUCCCAAGCCCGGAUGAAAGUGGAGGGGGCGG [A38G C21U], the self-cleavage was found to be 1.01.

For the variant CCGCCUAACACUGCCAAUGCGGGUCCCAAGCCCGGAUGAAAGUGGAGGGGGCGG [A38G C21G], the self-cleavage came out at 0.08.

With CCGCCUAACACUGCCAAUGCAGGUCCCAAGCCCGGAUGAAAGUGGAGGGGGCGG [A38G C21A], the self-cleavage came out at 0.78.

Take CCGCCUAACACUUCCAAUGCCGGUCCCAAGCCCGGAUGAAAGUGGAGGGGGCGG [A38G G13U]: the self-cleavage was found to be 0.03.

On to CCGCCUAACACUACCAAUGCCGGUCCCAAGCCCGGAUGAAAGUGGAGGGGGCGG [A38G G13A], for which the self-cleavage worked out at 0.12.

As for CCGCCUAACACUCCCAAUGCCGGUCCCAAGCCCGGAUGAAAGUGGAGGGGGCGG [A38G G13C], the self-cleavage came out at 0.03.

With CCGCCUAACACUGCCAAUGCCGAUCCCAAGCCCGGAUGAAAGUGGAGGGGGCGG [A38G G23A], the self-cleavage was found to be 0.47.

As for CCGCCUAACACUGCCAAUGCCGUUCCCAAGCCCGGAUGAAAGUGGAGGGGGCGG [A38G G23U], the self-cleavage came out at 0.1.

For CCGCCUAACACUGCCAAUGCCGCUCCCAAGCCCGGAUGAAAGUGGAGGGGGCGG [A38G G23C], the self-cleavage was 0.08.

In the case of CCGCCUAACACUGCCAAUGCCGGUCCCAAGCCAGGAUGAAAGUGGAGGGGGCGG [A38G C33A], the self-cleavage was 0.11.

CCGCCUAACACUGCCAAUGCCGGUCCCAAGCCUGGAUGAAAGUGGAGGGGGCGG [A38G C33U]: the self-cleavage came to 0.78.

On to CCGCCUAACACUGCCAAUGCCGGUCCCAAGCCGGGAUGAAAGUGGAGGGGGCGG [A38G C33G], for which the self-cleavage worked out at 0.07.

With CCGCCUAACAUUGCCAAUGCCGGUCCCAAGCCCGGAUGAAAGUGGAGGGGGCGG [A38G C11U], the self-cleavage is 0.94.

As to CCGCCUAACAAUGCCAAUGCCGGUCCCAAGCCCGGAUGAAAGUGGAGGGGGCGG [A38G C11A], the self-cleavage stood at 0.8.

CCGCCUAACAGUGCCAAUGCCGGUCCCAAGCCCGGAUGAAAGUGGAGGGGGCGG [A38G C11G]: the self-cleavage is 0.68.

Consider CCGCCUAACACUGCCAAUGCCGGUCCCAAGCCCGGAUGAAAGUGGAGGCGGCGG [A38G G49C], for which the self-cleavage was 0.08.

Consider CCGCCUAACACUGCCAAUGCCGGUCCCAAGCCCGGAUGAAAGUGGAGGAGGCGG [A38G G49A], for which the self-cleavage was determined as 0.13.

CCGCCUAACACUGCCAAUGCCGGUCCCAAGCCCGGAUGAAAGUGGAGGUGGCGG [A38G G49U]: the self-cleavage came to 0.13.

On to CCGCCUAACACUGCCAAUGCCGGUCCCAAGCCCGGAUGAAAGUGGAGGGAGCGG [A38G G50A], for which the self-cleavage was determined as 0.74.

In the case of CCGCCUAACACUGCCAAUGCCGGUCCCAAGCCCGGAUGAAAGUGGAGGGCGCGG [A38G G50C], the self-cleavage came to 1.

For the variant CCGCCUAACACUGCCAAUGCCGGUCCCAAGCCCGGAUGAAAGUGGAGGGUGCGG [A38G G50U], the self-cleavage came to 1.

Take CCGCCUAACACUGCCAAUGCCGGUCCCAAGCCCGGAUGAAAGUGGACGGGGCGG [A38G G47C]: the self-cleavage amounted to 0.08.

As to CCGCCUAACACUGCCAAUGCCGGUCCCAAGCCCGGAUGAAAGUGGAAGGGGCGG [A38G G47A], the self-cleavage was 0.19.

CCGCCUAACACUGCCAAUGCCGGUCCCAAGCCCGGAUGAAAGUGGAUGGGGCGG [A38G G47U]: the self-cleavage was 0.17.

As for CCGCCUAACACUGCCAAUGCCGGUCCCAAGCACGGAUGAAAGUGGAGGGGGCGG [A38G C32A], the self-cleavage was found to be 0.09.

CCGCCUAACACUGCCAAUGCCGGUCCCAAGCGCGGAUGAAAGUGGAGGGGGCGG [A38G C32G]: the self-cleavage came to 0.18.

As to CCGCCUAACACUGCCAAUGCCGGUCCCAAGCUCGGAUGAAAGUGGAGGGGGCGG [A38G C32U], the self-cleavage worked out at 0.12.

As for CCGCCUAACACUGCCAAUGCCGGUCGCAAGCCCGGAUGAAAGUGGAGGGGGCGG [A38G C26G], the self-cleavage is 0.14.

Turning to CCGCCUAACACUGCCAAUGCCGGUCUCAAGCCCGGAUGAAAGUGGAGGGGGCGG [A38G C26U], the self-cleavage was found to be 0.85.

With CCGCCUAACACUGCCAAUGCCGGUCACAAGCCCGGAUGAAAGUGGAGGGGGCGG [A38G C26A], the self-cleavage worked out at 0.06.

CCGCCUAACACUGCCAAUGCCGGUCCCAAGCCCGGAUGUAAGUGGAGGGGGCGG [A38G A39U]: the self-cleavage is 0.98.

For the variant CCGCCUAACACUGCCAAUGCCGGUCCCAAGCCCGGAUGAAAGUGUAGGGGGCGG [A38G G45U], the self-cleavage amounted to 0.09.

For CCGCCUAACACUGCCAAUGCCGGUCCCAAGCCCGGAUGAAAGUGAAGGGGGCGG [A38G G45A], the self-cleavage turned out to be 0.26.
